Source: ChEMBL document CHEMBL1649253, “New approach for drug susceptibility testing: monitoring the stress response of mycobacteria” (2009)
Values after ≈ are worked out from the molar mass of the structure shown.

Legend:
Format in all cases: functional
[1] = test system: Mycobacterium tuberculosis; experiment: Antibacterial activity against ethambutol-resistant Mycobacterium tuberculosis H37Ra
Procedure, shortened: (§1)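 Broth microdilution in supplemented 7H9 (complete) medium with twofold drug dilutions. Inoculum 10^6 CFU/ml from cultures grown at 37°C to mid- or late-log phase. Incubated 21 days at 37°C, then turbidity inspected by eye against drug-free controls. MIC is the lowest concentration with no visible growth.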

[2] = test system: Mycobacterium tuberculosis; experiment: Antibacterial activity against isoniazid-resistant Mycobacterium tuberculosis H37Ra; procedure, shortened: as §1
[3] = test system: Mycobacterium tuberculosis; experiment: Antibacterial activity against pyrazinamide-resistant Mycobacterium tuberculosis H37Ra; procedure, shortened: as §1
[4] = test system: Mycobacterium tuberculosis; experiment: Antibacterial activity against rifampin-resistant Mycobacterium tuberculosis H37Ra; procedure, shortened: as §1

Which results are given for NC(=O)c1cnccn1 [PYRAZINAMIDE]?
MIC [1]: 50 µg/mL (≈ 406 µM); MIC [2]: 50 µg/mL (≈ 406 µM); MIC [3]: > 4000 µg/mL; MIC [4]: 50 µg/mL (≈ 406 µM)

How did the MIC [1] turn out when CO[C@H]1/C=C/O[C@@]2(C)Oc3c(C)c(O)c4c(O)c(c(/C=N/N5CCN(C)CC5)c(O)c4c3C2=O)NC(=O)/C(C)=C\C=C\[C@H](C)[C@H](O)[C@@H](C)[C@@H](O)[C@@H](C)[C@H](OC(C)=O)[C@@H]1C [RIFAMPIN] was run?
Its MIC is 0.2 µg/mL (≈ 0.243 µM).

And the MIC [2]?
Its MIC is 0.2 µg/mL (≈ 0.243 µM).

What about the MIC [3] of the same compound?
The MIC was 0.2 µg/mL (≈ 0.243 µM).

And the MIC [4]?
The MIC was 16 µg/mL (≈ 19.4 µM).

What does the source list for NNC(=O)c1ccncc1 [ISONIAZID]?
MIC [1]: 0.2 µg/mL (≈ 1.46 µM); MIC [2]: > 16 µg/mL; MIC [3]: 0.2 µg/mL (≈ 1.46 µM); MIC [4]: 0.2 µg/mL (≈ 1.46 µM)

Which results are given for CC[C@@H](CO)NCCN[C@@H](CC)CO [ETHAMBUTOL]?
MIC [1]: > 400 µg/mL; MIC [2]: 5 µg/mL (≈ 24.5 µM); MIC [3]: 5 µg/mL (≈ 24.5 µM); MIC [4]: 5 µg/mL (≈ 24.5 µM)
